# Assay results from different studies.
# Compare with care: the assays were run in different laboratories.
Compound,target or system,assay,system,conditions,endpoint,value
COc1ccc2[nH]cc(CCN(C)C)c2c1,,potentiometric,water,,pKa,9.1
CC[C@@H]1CN2CCc3c([nH]c4cccc(OC)c34)[C@H]2C[C@@H]1/C(=C\OC)C(=O)OC,dog Hepatocyte,metabolic stability,hepatocytes,,half-life,> 2 h
CC1(C)CC(NC(=O)C(=O)Nc2ccc(Cl)cc2)CC(C)(C)N1,Cf2Th-CCR5,"cell growth or viability, MTS",,48 h,CC50,> 100 µM
N[C@@H]1C[C@H]1c1ccccc1 (racemic),"Cytochrome P450 2A6 (CYP2A6, Homo sapiens, UniProt P11509)","enzyme activity, inhibitor, fluorescence",,,IC50,0.49 µM
CCN(CC)CCO[C@H]1CC[C@@]2(C)C(=CC[C@@H]3[C@@H]2CC[C@]2(C)C(=O)CC[C@@H]32)C1,MA104,"cell growth or viability, MTS",,24 h,CC50,219 µM
CC[C@H](C)[C@H](NC(C)=O)C(=O)N[C@H]1CSSC[C@@H](C(=O)N[C@H](C(N)=O)[C@@H](C)O)NC(=O)[C@H](CCCNC(=N)N)NC(=O)[C@H](Cc2c[nH]cn2)NC(=O)[C@@](C)(CC)NC(=O)CNC(=O)[C@H](Cc2c[nH]c3ccccc23)NC(=O)[C@H](CC(=O)O)NC(=O)[C@H](CCC(N)=O)NC(=O)[C@H](Cc2c[nH]c3ccccc23)NC(=O)[C@H](C(C)C)NC1=O,,,PBS,pH 7.4,solubility,3600 µg/mL
C#Cc1ccc2c(c1)C(c1ccccn1)=NCc1c(-c3cnco3)ncn1-2.Cl,,,water,"10 min, 37 °C",kinetic solubility,2400 µg/mL
CC[C@H](C)[C@H](NC(=O)[C@H](CCCNC(=N)N)NC(=O)[C@H](CCC(=O)O)NC(C)=O)C(=O)N[C@H]1CSSC[C@@H](C(=O)N[C@H](C(N)=O)[C@@H](C)O)NC(=O)[C@H](CCCNC(=N)N)NC(=O)[C@H](Cc2c[nH]cn2)NC(=O)[C@H](Cc2cccc3ccccc23)NC(=O)CNC(=O)[C@H](Cc2c[nH]c3ccccc23)NC(=O)[C@H](CC(=O)O)NC(=O)[C@H](CCC(N)=O)NC(=O)[C@H](Cc2c[nH]c3ccccc23)NC(=O)[C@H](C(C)C)NC1=O,,,PBS,pH 7.4,solubility,380 µg/mL
Cc1ncc(C)n2nc(/C=C/c3nc(N4CCCC4)cc(N4CCOCC4)n3)nc12,,,"male beagle dog, plasma","oral, 0.3 mg/kg",bioavailability,42%
